An excerpt weighted towards active compounds, which were near 9.4% of everything screened.
CSC inhib – cancer stem cell viability inhibitors, primary screen, luminescence. cancer stem cell-like cells viability. inhibition, % at 7.5 µM. hit rate 1.1% among 300,000. AID 2717, 2010; in the data active = inhibition above about 75%; inconclusive = no clear call, values can overlap the other calls; tested in HMLE shEcad cells
T cruzi inh – inhibitors of intracellular T. cruzi growth, primary screen, luminescence, NIH3T3 host cells | T. cruzi beta-gal in NIH3T3, 90 h | inhibition, % (concentration not given with the values) | hit rate 1.4% among 300,000 | AID 1885, 2009;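 active = mean inhibition across valid replicates above about 55%, limit read from the data; inconclusive = mean below that limit but half or more replicates reach it; inactive = mean below it, under half of replicates reach it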;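 note: signal also drops with host cell toxicity which is not excluded here; 0% = plate median of DMSO wells and 100% = zero luminescence signal; higher percent means less beta-gal luminescence so fewer parasites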
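Material: NIH/3T3 host cells with β-galactosidase reporter T. cruzi; Input: 5,000 host fibroblasts per well; Medium: DMEM, 2% fetal bovine serum; Compound: 50 nL DMSO compound solution per well; Schedule: 3 h host attachment, then at least 90 h co-culture; Detection: luminescent β-galactosidase signal after 60 min lysis.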
Beta apoptosis – inhibitors of cytokine-induced beta cell apoptosis, primary screen, luminescence | hit rate 0.8% among 300,000 | protection from apoptosis, % (no concentration beside the values) | INS-1E cytokine-induced death, ATP luminescence, 48 h; percent of positive-control rescue, neutral wells zero;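 active = Every replicate reaches about 75%, or at least half do and their mean reaches it too, limit read from the data; inconclusive = At least half of replicates reach the limit but their mean does not; inactive = Under half of replicates reach the limit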;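 note: 0% = cytokine-treated negative control wells and 100% = positive control rescue; higher means more ATP so stronger rescue from cytokine killing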
L major viab – Leishmania major promastigote growth inhibition, primary screen. inhibition, % at 10 µM. Leishmania major promastigotes, resazurin fluorescence viability. hit rate 9% among 200,000; in the data active = inhibition above about 50%;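 note: promastigotes grown with compound for 44 hours at 28 °C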
SKKanGAS inh – S. pyogenes SKKanGAS growth inhibitors in kanamycin, primary screen, streptokinase expression inhibitor project, SKKanGAS strain, BacTiter-Glo luminescence; 6 h; inhibition, % at 7.5 µM; hit rate 1.3% among 300,000;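 active = mean replicate score, as percent of positive control median, at least 50; inconclusive = mean below 50 but one replicate at or above 50; inactive = mean and every replicate below 50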;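 note: strain carries kanamycin resistance gene driven by streptokinase promoter and grows in 40 µg/ml kanamycin; loss of luminescence reflects streptokinase promoter inhibition or plain growth inhibition; 0% = median of DMSO wells and 100% = positive control at its reference dose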
Mdm2 MdmX PPI – inhibitors of human Mdm2-MdmX association, primary screen, cell-based, luminescence, split luciferase, SaOS-2, uHTS | Protein Mdm4 (Homo sapiens) + E3 ubiquitin-protein ligase Mdm2 (Homo sapiens), … | SaOS-2 split-luciferase Mdm2/MdmX complementation | inhibition, % at 8 µM | hit rate 3% among 330,000;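 active = inhibition of at least 50% at 8 µM in the primary screen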
Mdm2-MdmX conf – Mdm2-MdmX complex disruptors, retested hits, confirmation, luminescence, single concentration | shares compounds with Mdm2 MdmX PPI | Mdm2-MdmX binding, luminescent assay | inhibition, % at 8 µM | hit rate 55% among 10,000; in the data active = inhibition above about 40%
Full FLuc ctr – full-length luciferase signal inhibition, confirmation, counter-screen for Mdm2/MdmX interaction inhibitor project, cell-based, single concentration, SaOS-2. shares compounds with Mdm2 MdmX PPI. SaOS-2 full-length luciferase counterscreen, luminescence. inhibition, % at 8 µM. hit rate 77% among 6,200;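 active = mean inhibition at 8 µM reaching about 37%, which flags the compound as non-specific, limit read from the data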;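 note: p53-null SaOS-2 cells with luciferase driven by a doxycycline-inducible promoter; compound on cells about two nights before reading with doxycycline added after day one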
The depositor's hits bear a star; ? = inconclusive; . = no result given.

SMILES	CSC inhib	T cruzi inh	Beta apoptosis	L major viab	SKKanGAS inh	Mdm2 MdmX PPI	Mdm2-MdmX conf	Full FLuc ctr
CC(C)CNc1nnnc2c1sc1nc(N3CCOCC3)c3c(c12)CC(C)(C)SC3	-6.2	46.3	19.4	35.3	23.2	35.1	.	.
CCN(CC)CCN(Cc1cc2cc(C)cc(C)c2[nH]c1=O)C(=S)NCc1ccco1	0.7	27.0	-0.2	38.1	1.6	-11.8	.	.
O=C(CNC(=O)c1ccccc1O)N/N=C/c1cc(Br)ccc1OC(=O)/C=C/c1ccco1	-2.2	?	88.5*	68.2*	-4.0	51.5*	70.2*	41.1*
COc1ccc(NC(=O)c2ccc(S(=O)(=O)N3CC(C)OC(C)C3)cc2)cc1 (centres undefined)	-10.8	.	0.7	.	.	13.8	.	.
CCOC(=O)N1CCN(C(=O)CN(c2cccc(C)c2)S(=O)(=O)c2ccccc2)CC1	-8.1	-9.2	4.9	4.8	-4.1	-10.5	.	.
COc1cccc(-c2sc3ccccc3c2-c2ccc(OCCN3CCCCC3)cc2)c1	104.2*	.	27.8	.	.	95.0*	28.4	.
Cc1ccc(SCC(=O)OCC(=O)N(CCC#N)c2ccccc2)cc1C	-7.7	-0.7	-0.2	.	0.7	6.9	.	.
O=[N+]([O-])c1cccc2c1ccc1ncccc12	-4.4	22.4	-7.2	.	-7.3	55.7*	33.9	.
S=C(Nc1cccc(Cl)c1Cl)NC1CCN(Cc2ccccc2)CC1	0.2	.	-2.4	.	.	26.7	.	.
CN(C)/C=C/C(=O)c1ccc2noc(-c3ccccc3)c2c1	1.6	-9.4	-13.7	.	9.8	50.9*	34.1	.
Cc1ccc(Sc2c([N+](=O)[O-])c(=O)n(C)c3ccccc23)cc1	118.3*	38.9	-3.5	.	4.7	50.6*	14.3	.
Cc1cc(CNC(=O)Cn2nc(C)c([N+](=O)[O-])c2C)c2ccccc2n1	13.4	3.3	1.7	-5.6	-2.2	-11.7	.	.
CCOC(=O)N1CCC(NC(=O)c2ccccc2C(=O)O)CC1	-6.6	-1.8	1.7	.	14.3	9.6	.	.
CS(=O)(=O)N1CCC(Oc2cccc(C(=O)NCCCOc3cccnc3)c2)CC1	-16.4	0.7	8.7	.	-4.7	12.2	.	.
CC1=C(C(=O)Nc2ccccc2C(=O)NC2CCCCC2)SCCO1	-6.0	1.7	0.3	.	4.8	-5.7	.	.
C=CCn1c(SCC(=O)Nc2cc(C)on2)nc2sc(C)c(C)c2c1=O	-7.8	17.1	4.4	1.7	-2.0	51.1*	19.4	.
COc1ccc(OC)c(Nc2nc(-c3sc(NC(=O)c4ccccc4)nc3C)cs2)c1	17.4	-15.2	43.3	-0.8	16.5	31.3	.	.
COc1cc(/C=C/C(=O)N2CCC=CC2=O)cc(OC)c1OC	35.6	.	8.0	.	.	99.6*	63.3*	26.8
Cc1ccc(S(=O)(=O)Nc2cccc3ncccc23)cc1	-6.2	-16.6	1.5	.	0.3	1.6	.	.
NNC(=O)c1sc2cc(C(F)(F)F)cnc2c1-c1ccccn1	.	1.7	0.6	-1.0	3.3	-2.8	.	.
Cc1ccccc1C(=O)NCCCNC(=O)c1ccco1	-17.0	-9.1	-2.6	.	-0.7	-13.9	.	.
Cc1sc2ncnc(N3CCC(C(=O)Nc4ccc(Br)cc4Br)CC3)c2c1C	2.3	14.8	3.8	.	2.8	56.9*	47.4*	87.4*
COc1ccc(C=C2c3ccccc3C(=O)c3ccccc32)c(OC)c1	-10.3	9.0	8.0	.	-5.0	65.8*	57.4*	97.1*
CCC(=O)N1CCCc2cc(S(=O)(=O)CCC(=O)Nc3ccccc3C)ccc21	4.3	-8.3	-5.5	.	-4.5	13.1	.	.
O=C1/C(=C/c2ccc([N+](=O)[O-])cc2)C=C(c2ccccc2)N1c1ccc(O)cc1	.	1.7	17.5	99.9*	19.3	61.4*	57.9*	52.1*
SMILES	CSC inhib	T cruzi inh	Beta apoptosis	L major viab	SKKanGAS inh	Mdm2 MdmX PPI	Mdm2-MdmX conf	Full FLuc ctr
CCC(C(=O)NC1CCCC1)N(C(=O)c1snc(C(N)=O)c1N)c1ccc(C)cc1C (centres undefined)	-5.6	13.2	2.3	.	1.4	-18.4	.	.
COc1ccc(NS(=O)(=O)c2cc(OC)ccc2NC(=O)c2cc(C)oc2C)cc1	56.6	6.9	10.2	3.7	5.0	51.5*	60.6*	48.5*
CC1CN(C(=O)CCC(=O)NCc2ccc(Cl)cc2)c2ccccc2S1 (centres undefined)	.	-1.2	-3.8	.	-5.9	10.2	.	.
COc1ccc2[nH]c3c(N4CCc5ccccc5C4)ncnc3c2c1	60.7	6.8	2.2	.	23.5	75.9*	50.0*	62.9*
C#CCNC(=O)C1=C[C@H](c2cn(C(C)=O)c3ccccc23)[C@@H](CCCO)[C@H](OCC)O1	-4.8	3.0	-1.4	-12.1	-4.5	16.7	.	.
COc1ccc(CS(=O)(=O)/C(Cl)=C(/Cl)C(=O)Nc2ccc(OC)nc2)cc1	108.8*	21.9	51.7	32.4	-4.1	93.9*	97.3*	50.8*
COc1ccc(NC(C)C(=O)N/N=C/c2c(O)ccc3ccccc23)cc1 (centres undefined)	6.7	-4.8	64.5	.	96.8*	65.0*	56.0*	39.1*
CCOC(=O)/C=C/C(=O)Nc1ccc(Oc2ccccc2)cc1	31.1	-38.7	-9.8	-2.0	-5.0	56.5*	55.3*	24.1
O=C(Nc1cccc(-c2nc3ccccc3[nH]2)c1)c1cccc(NC(=O)c2ccco2)c1	98.7*	?	55.6	82.1*	21.2	100.2*	29.2	56.0*
CCOc1cc(/C=N/n2c(C)nnc2C)ccc1O	-5.4	0.1	1.7	.	-8.8	9.3	.	.
COc1ccccc1N=C1SC(C(=O)Nc2cccc(Cl)c2Cl)C(N)=C1C(N)=O (centres undefined)	79.1*	16.7	3.1	.	-3.9	56.0*	52.0*	66.8*
O=C(NNC1=C(C(=O)C(F)(F)F)CCC1)c1cccc(Cl)c1	112.6*	6.1	18.4	20.9	96.0*	61.4*	36.4	64.8*
CC(C)c1ccc(N2C(=O)CC(Sc3nc4ccccc4o3)C2=O)cc1 (centres undefined)	8.2	35.7	.	-0.3	7.3	100.5*	28.7	.
COc1ccc(CNCC(O)(c2ccc(Cl)cc2)c2ccc(Cl)cc2)cc1OC	.	15.3	-3.6	46.5	.	33.2	.	.
N#CC1=C2SCC(O)(c3ccccc3)N2C(=O)CC1c1ccccc1F (centres undefined)	43.2	20.2	29.5	98.8*	9.1	86.8*	83.3*	39.9*
Cn1c(/C=C/c2ccc(Cl)cc2Cl)c([N+](=O)[O-])c(=O)n(C)c1=O	27.6	9.5	2.2	.	1.7	100.3*	75.7*	11.4

Screening data (PubChem)
